FAS-TE inh – inhibitors of human fatty acid synthase thioesterase domain; P49327; recombinant FAS-TE, OMFH fluorogenic substrate, fluorescence endpoint; inhibition, % at 15 µM; 360,000 compounds, 0.67% hits;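 active = compounds whose normalised, plate-corrected inhibition of enzyme fluorescence in the single-dose primary screen is 50% or more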
MT1-MMP act inh – blocks activation of human MT1-MMP | P50281 | HT1080 RFP-PRO-GFP cells, GFP/RFP ratio fluorescence, overnight; percent of plate control window, DMSO zero | GFP/RFP ratio change, % at 20 µM | 360,000 compounds, 0.061% hits | AID 651647;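 active = GFP/RFP ratio change of at least 30% with cell ATP level not reduced by more than half and red fluorescence within 50% of control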
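Assay system: HT1080 RFP-PRO-GFP cells | Dosing: 20 µM single dose, 1% DMSO | Incubation: Cells overnight before dosing, compound overnight, 37 °C, 5% CO2 | Evaluation: GFP/RFP fluorescence ratio | Control set: DMSO-only wells and HT1080 RFP-L50D-GFP cell wells as references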
SKN-1 inh – C. elegans SKN-1 inhibition. C. elegans VP596 Pgst-4::GFP/RFP ratio, acrylamide-induced, 24 h. inhibition, % at 21.8 µM. 360,000 compounds, 0.49% hits;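 active = interference check ratio from 0.5 to 1.5 plus GFP to RFP signal ratio inhibition reaching or exceeding a fixed threshold, cut at about 30% in these data, passing the limit was not always enough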
DAGLB inh – diacylglycerol lipase beta (human) inhibition | Q8NCG7 | HEK293T DAGLB membrane lysate, EnzChek fluorogenic substrate | inhibition, % at 5.17 µM | 340,000 compounds, 0.059% hits | AID 504411; in the data active = inhibition above about 34%
iPSC survival up – hiPSC single-cell survival enhancement | ATPlite luminescence; 100% = ROCK inhibitor wells, 0% = DMSO | survival enhancement, % at 20 µM | 360,000 compounds, 0.044% hits; in the data active = survival enhancement above about 18%;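 note: cells exposed to compounds for 16 hours before the ATP read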
FAS-TE inh conf – FAS thioesterase (human) inhibition, confirmation | shares compounds with FAS-TE inh | recombinant FAS-TE, OMFH fluorogenic substrate, fluorescence | inhibition, % at 15 µM | 2,300 compounds, 45% hits | AID 624325;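 active = compounds inhibiting the enzyme by at least 50% at 15 µM in any one of the replicates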
Large screens that a line does not name were inactive (follow-up assays come after a bar, where shown). The list is not random: actives were taken first. Their share in the collection is about 1.3%.

O=C(Nc1nc(-c2ccccc2)cs1)c1ccc(N2CCOCC2)c([N+](=O)[O-])c1	none
CCOC(=O)c1ccc(NC(=O)[C@@H]2CCC(=O)N2C2OC(=O)c3c2ccc(OC)c3OC)cc1 (some centres undefined)	none (no result: DAGLB inh)
O=S(=O)(c1ccc(SCc2ccc(Cl)cc2)nc1)N1CCCC1	FAS-TE inh 54 | FAS-TE inh conf inactive
CC(C)c1ccc(CC(=O)N2CCC2(C)C(=O)NS(=O)(=O)c2cccc(C#N)c2)cc1 (centres undefined)	none (no result: DAGLB inh)
Cc1cccc(Nc2nnc(-c3ccc(N4CCOCC4)c([N+](=O)[O-])c3)c3ccccc23)c1	FAS-TE inh 82 | FAS-TE inh conf inactive
Cc1ccc(C(=O)N/C(=C\c2cccc([N+](=O)[O-])c2)C(=O)Nc2cccc(C(=O)O)c2)cc1	FAS-TE inh 55.3 | FAS-TE inh conf 59.8
Cc1ccc(NC(=O)c2cc([N+](=O)[O-])ccc2N2CCOCC2)cc1C	FAS-TE inh 74 | FAS-TE inh conf 78
Clc1ccccc1OCc1nc(-c2ccc(Br)o2)no1	none
Cc1ccc(Sc2ncccc2[N+](=O)[O-])cc1	none
O=C(Nc1ccc(F)cc1)N(Cc1ccco1)Cc1cc2cc3c(cc2[nH]c1=O)OCO3	none
CCc1cc(-c2nnn(CCC3COCCO3)c2CC)ccc1-c1cn(Cc2ccccc2)nn1 (centres undefined)	none
Oc1ccc(Nc2nc(NCC3CCCO3)c3ccccc3n2)cc1 (centres undefined)	none
O=C(Nc1ccc(F)cc1)N(Cc1cccs1)Cc1cc2cc3c(cc2[nH]c1=O)OCO3	FAS-TE inh 55 | FAS-TE inh conf inactive
C[C@@]12C(=O)Nc3ccc(Cl)cc3C(=O)N1[C@H]1c3cc(Cl)ccc3OC[C@@H]1[C@@H]2c1ccccc1	FAS-TE inh 77.4 | FAS-TE inh conf inactive
Cc1ccc(S(=O)(=O)N(C(=O)c2ccco2)c2cc3sc(=O)oc3c3ccccc23)cc1	FAS-TE inh 53 | FAS-TE inh conf inactive
O=C(Cn1nc2ccccc2n1)N/N=C/c1cc(Cl)cc([N+](=O)[O-])c1O	FAS-TE inh 61 | FAS-TE inh conf 52
Cc1ccc(C(=O)O)cc1NC(=S)NCCc1ccccc1	none
COc1ccc(CC(=O)N(C)Cc2ccc(Cl)cc2)cc1S(=O)(=O)N1CCOCC1	none
COc1ccc(S(=O)(=O)N(C)C[C@@H]2OCCCC[C@@H](C)Oc3ccc(NS(=O)(=O)c4cccs4)cc3C(=O)N([C@H](C)CO)C[C@@H]2C)cc1	FAS-TE inh 67 | FAS-TE inh conf inactive
CCCCN(CCCC)Cc1cc(=O)oc2ccccc12	none (no result: DAGLB inh)
Cc1cc(Cl)c(OCCCCN2CCOCC2)c(Br)c1	none
O=C(CCC1CCCC1)Nc1cc(Cl)ccc1N1CCOCC1	none
C[C@@]12C(=O)Nc3ccc(Br)cc3C(=O)N1[C@H]1c3cc(Cl)ccc3OC[C@@H]1[C@@H]2c1ccccc1	FAS-TE inh 93.8 | FAS-TE inh conf inactive
O=C1/C(=C/c2ccccc2Cl)SC(=S)N1CCCC(=O)N(CCO)c1ccccc1	FAS-TE inh 56.3 | FAS-TE inh conf 39.6
COCCCNC(=O)CCn1c(=O)c2ccccc2n(CC(=O)NCCC2=CCCCC2)c1=O	none
Cc1cc2cc(CN(Cc3cccs3)C(c3nnnn3C(C)(C)C)C(C)C)c3nnnn3c2cc1C (centres undefined)	FAS-TE inh 52 | FAS-TE inh conf inactive
CC(C)(C)c1ccc(C(=O)NCCC(=O)Nc2cc(Cl)ccc2N2CCOCC2)cc1	FAS-TE inh 67.0 | FAS-TE inh conf 66.5
COc1ccc2cc3cc(C(=O)N4CCCCCC4)oc3nc2c1	FAS-TE inh 74 | FAS-TE inh conf 56
COc1cc(C)ccc1S(=O)(=O)NC(=O)C1(C)CCN1C(=O)C1(c2ccc(Cl)cc2)CCC1 (centres undefined)	none (no result: DAGLB inh)
CSCCNC(=O)C1(C)CCN1C(=O)CCc1ccccc1 (centres undefined)	none (no result: DAGLB inh)

Source: PubChem
